The test system of series [1] is HEK293T. In words: Inhibition of BMP signalling pathway in BMP2-stimulated human HEK293T cells assessed as decrease in SMAD1 phosphorylation at 25 uM preincubated for 30 mins followed by BMP2 stimulation and measured after 15 mins by Western blot analysis. It is filed as cell-based. Conditions: time 45.0 min. The gist of the method: (§1)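 HEK293T cells, 3 × 10^5 per well, starved overnight in DMEM with 2 mM glycine and 2% heat-inactivated FBS. Pretreated 30 min with inhibitor, then 5 ng/mL BMP2 for 15 min. Lysed in M-PER with protease inhibitors. Western blot for pSMAD1/5, SMAD1, SMAD5 and GAPDH, quantified by densitometry.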
For orientation: In western blotting, separated proteins are transferred to a membrane and probed.

Series [2] concerns HUVEC. In words: Inhibition of BMP signalling pathway in BMP9-stimulated human HUVEC cells assessed as decrease in SMAD5 phosphorylation at 25 uM preincubated for 30 mins followed by BMP2 stimulation and measured after 15 mins by Western blot analysis. Type of series: cell-based. To be noted: time 45.0 min. The gist of the method: (§2)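 HUVECs, about 3 × 10^5 per well, starved overnight in Kaighn's F-12 with 0.5% FBS and 30 μg/mL endothelial cell growth supplement. Pretreated 30 min with inhibitor, then stimulated with 0.5 ng/mL BMP9. Lysed in M-PER with protease and phosphatase inhibitors. Western blot for pSMAD1/5, SMAD1 and SMAD5, quantified by densitometry.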

Series [3] deals with HUVEC. In words: Inhibition of BMP signalling pathway in BMP9-stimulated human HUVEC cells assessed as decrease in SMAD1 phosphorylation at 25 uM preincubated for 30 mins followed by BMP2 stimulation and measured after 15 mins by Western blot analysis. It is filed as cell-based. To be noted: time 45.0 min. The method in brief:
as §2

In series [4] the test system is HEK293T. Put plainly: Inhibition of BMP signalling pathway in BMP2-stimulated human HEK293T cells assessed as decrease in SMAD5 phosphorylation at 25 uM preincubated for 30 mins followed by BMP2 stimulation and measured after 15 mins by Western blot analysis. It is filed as cell-based. Conditions: time 45.0 min. The method in brief: as §1
The target of series [5] is TGF-beta receptor type-2 (Homo sapiens, UniProt P37173). In words: Inhibition of TGFBR2 (unknown origin) by LanthaScreen TR-FRET assay. The method in brief: (§3)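 Outsourced SelectScreen profiling using a LanthaScreen TR-FRET binding format, in which a tight-binding tracer is displaced from the kinase.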
Chain of TGF-beta receptor type-2 (P37173 whole entry): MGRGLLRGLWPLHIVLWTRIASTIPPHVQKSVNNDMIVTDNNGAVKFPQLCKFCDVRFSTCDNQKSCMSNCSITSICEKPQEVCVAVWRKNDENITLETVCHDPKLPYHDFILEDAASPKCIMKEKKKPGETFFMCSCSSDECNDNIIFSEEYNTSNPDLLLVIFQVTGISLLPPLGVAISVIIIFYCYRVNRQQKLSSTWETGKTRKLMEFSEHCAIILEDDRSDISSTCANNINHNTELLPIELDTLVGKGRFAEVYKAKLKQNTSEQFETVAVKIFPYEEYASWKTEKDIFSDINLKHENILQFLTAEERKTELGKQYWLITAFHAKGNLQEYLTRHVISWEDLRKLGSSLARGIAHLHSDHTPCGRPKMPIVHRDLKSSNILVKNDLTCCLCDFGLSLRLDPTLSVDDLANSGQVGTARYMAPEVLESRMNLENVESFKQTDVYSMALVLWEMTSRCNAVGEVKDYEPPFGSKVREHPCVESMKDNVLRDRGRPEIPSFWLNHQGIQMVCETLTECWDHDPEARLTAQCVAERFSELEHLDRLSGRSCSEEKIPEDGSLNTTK
(In TR-FRET formats the signal depends on donor and acceptor labels being close together.)

The target in series [6] is Receptor-interacting serine/threonine-protein kinase 2 (Homo sapiens, UniProt O43353). Put plainly: Inhibition of RIPK2 (unknown origin) incubated for 30 mins in presence of [gamma33P]ATP by microplate reader analysis.
Chain of Receptor-interacting serine/threonine-protein kinase 2 (O43353 whole entry): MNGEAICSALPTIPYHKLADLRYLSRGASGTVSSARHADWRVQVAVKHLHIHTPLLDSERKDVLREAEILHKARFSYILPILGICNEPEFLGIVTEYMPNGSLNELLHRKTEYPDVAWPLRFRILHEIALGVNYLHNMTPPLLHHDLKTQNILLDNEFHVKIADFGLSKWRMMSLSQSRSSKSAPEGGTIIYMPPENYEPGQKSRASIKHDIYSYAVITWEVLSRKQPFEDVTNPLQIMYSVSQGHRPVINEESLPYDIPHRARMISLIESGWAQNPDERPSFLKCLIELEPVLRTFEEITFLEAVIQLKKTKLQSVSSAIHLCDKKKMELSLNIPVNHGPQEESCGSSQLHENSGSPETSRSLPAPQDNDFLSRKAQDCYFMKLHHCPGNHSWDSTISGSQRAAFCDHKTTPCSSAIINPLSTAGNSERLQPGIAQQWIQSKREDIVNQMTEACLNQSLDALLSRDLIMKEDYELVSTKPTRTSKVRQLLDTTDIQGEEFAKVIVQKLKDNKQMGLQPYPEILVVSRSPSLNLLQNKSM
Series [7] deals with Activin receptor type-2A (Homo sapiens, UniProt P27037). Put plainly: Inhibition of ACVR2A (unknown origin) by LanthaScreen TR-FRET assay. The gist of the method: as §3
Chain of Activin receptor type-2A (P27037 whole entry): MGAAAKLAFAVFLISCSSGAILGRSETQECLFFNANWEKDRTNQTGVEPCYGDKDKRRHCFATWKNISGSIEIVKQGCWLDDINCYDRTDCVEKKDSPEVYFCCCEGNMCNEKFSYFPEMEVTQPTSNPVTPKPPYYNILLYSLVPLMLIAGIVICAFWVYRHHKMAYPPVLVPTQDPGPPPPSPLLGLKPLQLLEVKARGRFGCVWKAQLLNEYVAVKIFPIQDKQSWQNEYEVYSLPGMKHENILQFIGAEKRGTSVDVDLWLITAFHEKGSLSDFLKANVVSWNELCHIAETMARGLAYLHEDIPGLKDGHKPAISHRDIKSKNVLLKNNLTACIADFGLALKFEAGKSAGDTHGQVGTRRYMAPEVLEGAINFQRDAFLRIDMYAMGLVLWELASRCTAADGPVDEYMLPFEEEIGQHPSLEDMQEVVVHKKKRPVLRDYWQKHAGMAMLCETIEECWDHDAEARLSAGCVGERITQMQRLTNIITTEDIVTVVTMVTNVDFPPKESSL
A short description of series [8]: Inhibition of BMP signalling pathway in BMP2-stimulated human HEK293T cells expressing BRE and luciferase reporter assessed as inhibition of luciferase transactivation by measuring BRE-reporter activity preincubated for 30 mins followed by BMP2 stimulation and measured after 6 hrs by Bright-GLO mediated luciferase assay. To be noted: HEK-293T. Type of series: cell-based. The method in brief:
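293T cells stably carrying a BMP-responsive-element luciferase reporter, 2 × 10^4 per well, attached overnight in phenol-red-free DMEM with 2 mM glycine and 2% heat-inactivated FBS. Pretreated 30 min with inhibitor, then 5 ng/mL BMP2 for 6 h. Bright-Glo luminescence read; IC50 by nonlinear regression.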

For series [9], the target named is Activin receptor type-2B (Homo sapiens, UniProt Q13705). In words: Inhibition of ACVR2B (unknown origin) by LanthaScreen TR-FRET assay. The gist of the method: as §3
Chain of Activin receptor type-2B (Q13705 whole entry): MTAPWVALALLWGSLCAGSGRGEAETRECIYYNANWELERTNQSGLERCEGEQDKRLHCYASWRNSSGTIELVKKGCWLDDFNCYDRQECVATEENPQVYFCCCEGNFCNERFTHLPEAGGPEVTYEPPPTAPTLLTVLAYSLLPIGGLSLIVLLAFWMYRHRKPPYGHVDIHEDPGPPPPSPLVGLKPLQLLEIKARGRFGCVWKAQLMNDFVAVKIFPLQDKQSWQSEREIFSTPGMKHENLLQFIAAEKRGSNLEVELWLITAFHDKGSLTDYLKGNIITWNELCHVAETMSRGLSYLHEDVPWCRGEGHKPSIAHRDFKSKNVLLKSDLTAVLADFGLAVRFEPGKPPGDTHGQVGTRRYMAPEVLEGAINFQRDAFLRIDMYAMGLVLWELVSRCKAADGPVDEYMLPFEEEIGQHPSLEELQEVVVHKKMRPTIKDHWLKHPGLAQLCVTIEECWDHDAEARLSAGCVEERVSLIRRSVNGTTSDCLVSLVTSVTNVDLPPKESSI
The target of series [10] is T1, Bone morphogenetic protein receptor type-2 (Homo sapiens, UniProt Q13873).
T1 sequence (Q13873 whole entry): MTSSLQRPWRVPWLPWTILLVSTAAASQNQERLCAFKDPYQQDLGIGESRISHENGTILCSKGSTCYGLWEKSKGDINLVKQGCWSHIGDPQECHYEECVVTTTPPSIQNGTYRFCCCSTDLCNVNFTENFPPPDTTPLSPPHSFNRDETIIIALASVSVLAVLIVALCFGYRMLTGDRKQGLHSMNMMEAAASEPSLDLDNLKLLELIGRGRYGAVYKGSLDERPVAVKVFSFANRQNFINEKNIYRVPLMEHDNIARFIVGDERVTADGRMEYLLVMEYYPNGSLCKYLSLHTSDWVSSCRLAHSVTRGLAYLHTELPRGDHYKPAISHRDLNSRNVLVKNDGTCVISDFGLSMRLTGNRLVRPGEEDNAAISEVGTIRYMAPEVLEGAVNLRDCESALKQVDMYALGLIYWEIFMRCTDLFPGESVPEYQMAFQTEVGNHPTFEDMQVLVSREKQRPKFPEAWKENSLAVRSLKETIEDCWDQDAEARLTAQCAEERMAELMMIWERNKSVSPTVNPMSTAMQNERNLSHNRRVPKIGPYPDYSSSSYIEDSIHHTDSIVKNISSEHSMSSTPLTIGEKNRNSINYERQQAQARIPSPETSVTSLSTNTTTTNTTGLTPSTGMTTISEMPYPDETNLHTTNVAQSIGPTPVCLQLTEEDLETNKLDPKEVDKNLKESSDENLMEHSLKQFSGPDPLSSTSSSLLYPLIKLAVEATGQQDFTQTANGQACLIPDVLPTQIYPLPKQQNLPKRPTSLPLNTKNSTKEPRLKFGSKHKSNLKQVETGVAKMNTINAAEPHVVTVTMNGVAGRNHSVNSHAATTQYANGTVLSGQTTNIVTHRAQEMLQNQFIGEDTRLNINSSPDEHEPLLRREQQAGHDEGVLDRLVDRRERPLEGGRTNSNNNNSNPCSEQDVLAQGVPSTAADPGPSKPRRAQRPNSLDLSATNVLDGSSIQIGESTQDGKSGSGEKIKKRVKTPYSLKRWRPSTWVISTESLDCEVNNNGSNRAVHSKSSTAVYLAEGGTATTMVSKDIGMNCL
In words: (§4) Inhibition of recombinant C-terminal 6His-tagged human BMPR2 (188 to 517 residues) expressed in Escherichia coli Rosetta assessed as apparent inhibition constant using ATP as substrate incubated for 30 mins by Morrison plot analysis. To be noted: read-out: Ki(app). The gist of the method:
(§5)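 Purified His-tagged BMPR2 kinase domain with no peptide substrate (intrinsic ATPase). 10 μM ATP, 0.02% Tween-20, kinase buffer, 50 μL, enzyme level optimized for initial-velocity conditions. 30 min at 30 °C. Leftover ATP read by Kinase-Glo luminescence, with no-kinase controls. Kiapp from a modified Morrison equation fitted to normalized fractional activity, assuming no specific inhibition mode.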

The target of series [11] is T2, Bone morphogenetic protein receptor type-2 (Homo sapiens) (UniProt Q13873).
T2 sequence (whole entry): T1 sequence (Q13873 whole entry)
Described as §4. The gist of the method:
as §5

Series [12] can be described thus: Metabolic stability in mouse liver microsomes assessed as half life at 2 uM and mesured upto 60 mins in presence of NADPH by UHPLC-MS analysis. Type of series: ADME, Microsome. Conditions: for t1/2: microsomes, 1 h, 2 µM.
Series [13] can be described thus: Metabolic stability in mouse liver microsomes assessed as intrinsic clearance per mg of protein at 2 uM and mesured upto 60 mins in presence of NADPH by UHPLC-MS analysis. To be noted: for microsomal intrinsic clearance: microsomes, 1 h, 2 µM. Type of series: ADME, Microsome. (Liver microsomes are vesicles of endoplasmic reticulum, rich in cytochrome P450 enzymes.)

A short description of series [14]: Metabolic stability in human liver microsomes assessed as intrinsic clearance per mg of protein at 2 uM and mesured upto 60 mins in presence of NADPH by UHPLC-MS analysis. Conditions: for microsomal intrinsic clearance: microsomes, 1 h, 2 µM. It is filed as ADME, Microsome.
Series [15] can be described thus: Metabolic stability in human liver microsomes assessed as half life at 2 uM and mesured upto 60 mins in presence of NADPH by UHPLC-MS analysis. It is filed as ADME, Microsome. Conditions: for t1/2: microsomes, 1 h, 2 µM.
Setting [16] is: liver microsomes, read-out: CLH.

Activity calls are given as the source filed them. No cut-off for these calls is given here. Where only a bound is given, the exact number is not on record here.

One may read the IC50 as the concentration needed to halve the response being measured. Turning to `c1ccc2c(-c3cnn4cc(-c5ccc(N6CCNCC6)cc5)cnc34)ccnc2c1`, the inhibition result in series [1], in series [2], in series [3] and in series [4] was “Active” in each case. Moreover, the half-inhibitory concentration (IC50) in series [5] came out at 4.2 nM; in series [6], 25 nM; in series [7] it was 9.3 nM; in [8], 0.082 µM; in [9] it was 9.3 nM.
Turning to `COc1cnc(Nc2cccc(S(N)(=O)=O)c2)nc1N1CC2CC1CN2c1ccccc1` (stereo not drawn), the Ki in series [10] was 930 nM.
As to `COc1cnc(Nc2cccc(S(N)(=O)=O)c2)nc1N1CC2CCC1CN2c1ccccc1` (stereo not drawn), in [10], the Ki is 310 nM.
Turning to `COc1cnc(Nc2ccccc2)nc1N1CCN(c2ccccc2)CC1`, the inhibition entry in series [11] is “inactive”.
Turning to `CNC(=O)[C@@H]1CC[C@@H](n2c(-c3cccc(Cl)c3)nc3ccc(C(=O)NCc4cccc(C(N)=O)c4)cc32)C1`, the Ki in series [10] is more than 1000 nM.
With `COc1cnc(Nc2cccc(S(N)(=O)=O)c2)nc1N1CCN(c2ccccc2)CC1`, the inhibition entry in series [1], in series [2], in [3] and in series [4] was “Active” throughout. Further, the t1/2 was determined as 12 min in series [12] and 77 min in series [15]. Besides, the microsomal intrinsic clearance is 120 µL/min/mg in series [13] and 18 µL/min/mg in series [14]. Moreover, the Ki in [10] was 40 nM. Also, in [8], the IC50 came to 8.72 µM.
On to `NS(=O)(=O)c1cccc(Nc2ncc(OC(F)F)c(N3CCN(c4ccccc4)C(=O)C3)n2)c1`, for which, in series [10], the Ki is more than 200 nM.
Regarding `CNC(=O)c1ccc2nc(-c3ccc4cnccc4c3)n([C@@H]3CC[C@@H](C(=O)NC)C3)c2c1`, the Ki in [10] was more than 1000 nM.
`Cn1c(-c2ccc3cnccc3c2)nc2ccc(C(=O)NCc3cccc(C(N)=O)c3)cc21`: the t1/2 in series [12] is recorded as 14 min; in [15], 69 min. In addition, the microsomal intrinsic clearance in [13] stood at 99 µL/min/mg; in [14], 20 µL/min/mg. Besides, in [10], the Ki was found to be 22 nM. In addition, the IC50 in series [8] was 29.8 µM.
Regarding `CCOc1cnc(Nc2cccc(S(N)(=O)=O)c2)nc1N1CCN(c2ccccc2)C(=O)C1`, the figures for the t1/2 in [12] and in series [15] were 18 min and 73 min, respectively. The microsomal intrinsic clearance in series [13] turned out to be 79 µL/min/mg; in series [14], 19 µL/min/mg. The Ki in series [10] turned out to be 5 nM.
As to `COc1cnc(Nc2cccc(S(N)(=O)=O)c2)nc1N1CC(F)(c2ccccc2)C1`, the t1/2 in series [12] amounted to 21 min; in [15] it was 170 min. Further, the microsomal intrinsic clearance in series [13] worked out at 65 µL/min/mg; in [14] it was 8 µL/min/mg. Also, in series [10], the Ki worked out at 18 nM.
Regarding `Cc1nnc2n1-c1ccc(Cl)cc1C(c1ccccc1)=NC2` [ALPRAZOLAM], the figures for the t1/2 in [12] and in [15] were 258 min and 620 min, respectively. Besides, the microsomal CLint at 2 µM in series [13] (setting [16]) was 5 µL/min/mg.
Consider `COc1cnc(Nc2cccc(S(N)(=O)=O)c2)nc1N1CCN(c2ccccc2)CC1C` (stereo not drawn), for which the t1/2 turned out to be 6 min in [12] and 79 min in series [15]. In addition, the microsomal intrinsic clearance turned out to be 233 µL/min/mg in [13] and 18 µL/min/mg in [14]. Besides, the Ki in [10] amounted to 88 nM.
`COc1cnc(Nc2cccc(S(N)(=O)=O)c2)nc1N1CCN(c2ccccc2)CC12CC2`: the Ki in [10] came to 220 nM.
Same read-out and setting: the figure for `COc1cnc(Nc2cccc(S(N)(=O)=O)c2)nc1N1CCN(c2ccccc2)CC1C(F)(F)F` (stereo not drawn) is 430 nM.
Take `COc1cnc(Nc2cccc(S(N)(=O)=O)c2)nc1N1CCN(c2ccccc2)C(C)C1` (stereo not drawn): the t1/2 in series [12] is 6 min; in series [15] it was 60 min. The values for the microsomal intrinsic clearance in [13] and in series [14] were 220 µL/min/mg and 23 µL/min/mg, respectively. In addition, the Ki in series [10] came to 118 nM.
Consider `CNC(=O)[C@@H]1CC[C@@H](n2c(-c3ccc4cnccc4c3)nc3ccc(C(=O)NCc4ccccc4)cc32)C1`, for which the Ki in series [10] was found to be 39 nM.
`CC(C)Oc1cnc(Nc2cccc(S(N)(=O)=O)c2)nc1N1CCN(c2ccccc2)C(=O)C1`: the Ki in [10] was more than 200 nM.
With `NS(=O)(=O)c1cccc(Nc2ncc(C(F)(F)F)c(N3CCN(c4ccccc4)C(=O)C3)n2)c1`, in series [11], the inhibition entry is “inactive”.
In the case of `COc1cnc(Nc2cccc(S(N)(=O)=O)c2)nc1N1CCNCC1`, in series [10], the Ki was 250 nM.
Consider `COc1cnc(Nc2cccc(S(N)(=O)=O)c2)nc1N1CC2CCC(C1)N2c1ccccc1`, for which the Ki in [10] stood at 220 nM.
For the compound `Cc1sc2c(c1C)C(c1ccc(Cl)cc1)=N[C@@H](CC(=O)OC(C)(C)C)c1nnc(C)n1-2`, the t1/2 in series [15] came to 14 min.
Take `NS(=O)(=O)c1cccc(Nc2ncc(F)c(N3CCN(c4ccccc4)C(=O)C3)n2)c1`: the Ki in series [10] was 236 nM.
Usually half-life stands for how long it takes for the measured level to halve. With `COc1cnc(Nc2cccc(S(N)(=O)=O)c2)nc1N1CCN(c2ccccn2)CC1`, the half-life at 2 µM in [12] (liver microsomes) turned out to be 9 min; in [15] (liver microsomes) it was 43 min. The microsomal intrinsic clearance at 2 µM was 159 µL/min/mg in [13] (setting [16]) and 32 µL/min/mg in series [14] (setting [16]).
For the compound `CNC(=O)[C@@H]1CC[C@@H](n2c(-c3cc(Cl)cc(Cl)c3)nc3ccc(C(=O)NCc4cccc(C(N)=O)c4)cc32)C1`, in [10], the Ki is more than 1000 nM.

(Values after ChEMBL document CHEMBL5316332 (J Med Chem, 2023).)
